Assay results reported in ChEMBL document CHEMBL1122765, “Cyclic melanotropins. 5. Importance of the C-terminal tripeptide (Lys-Pro-Val)” (1984).
Bridge positions count the residues as written; N and C are the ends. Peptide text beside a SMILES is read from it.

Legend:
[1] = species on record: Mus musculus; assay: Adenylate cyclase activity in vitro in the membrane fraction from S-91 mouse melanoma tumors activity measured relative to alpha-MSH; assay type: functional, cell membranes
Summary of the method: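 Particulate membrane fraction from S-91 (Cloudman) melanoma tumors grown in […] mice. Adenylate cyclase measured as conversion of [α-³²P]ATP to [³²P]cAMP, with cAMP isolated and detected by the Salomon method. Potency relative to α-MSH from parallel dose–response curves.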

[2] = tested on: Anolis carolinensis; assay: Ability to stimulate melanosome dispersion in vitro in the lizard skin activity measured relative to alpha-MSH; assay type: functional
Summary of the method: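 Anolis carolinensis skin in vitro; melanosome dispersion read as skin darkening. Test solutions serially diluted from a 10⁻⁴ M stock. n = 6 skins per point, mean ± SE. Relative potency versus α-MSH taken from parallel dose–response curves over the linear range.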

[3] = tested on: Lithobates pipiens; assay: Ability to stimulate melanosome dispersion in vitro in the frog skin activity measured relative to alpha-MSH; assay type: functional
Summary of the method: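 Rana pipiens skin in vitro; melanosome dispersion read as skin darkening. Test solutions made by serial dilution from a 10⁻⁴ M stock. n = 6 or more skins per point, mean ± SE. Potency relative to α-MSH derived from parallel dose–response curves over the linear portion.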

| Relative potency [1] | SMILES | Relative potency [2] | Relative potency [3] |
| --- | --- | --- | --- |
| 0.16 | CC(=O)N[C@H]1CSSC[C@@H](C(=O)N[C@@H](CCCCN)C(N)=O)NC(=O)[C@H](Cc2c[nH]c3ccccc23)NC(=O)[C@@H](CCCN=C(N)N)NC(=O)[C@H](Cc2ccccc2)NC(=O)[C@@H](Cc2c[nH]cn2)NC(=O)[C@H](CCC(=O)O)NC1=O |  |  |
| 1.1 | CC(=O)N[C@H]1CSSC[C@@H](C(=O)N[C@@H](CCCCN)C(=O)N2CCC[C@@H]2C(=O)N[C@H](C(N)=O)C(C)C)NC(=O)[C@H](Cc2c[nH]c3ccccc23)NC(=O)[C@@H](CCCN=C(N)N)NC(=O)[C@H](Cc2ccccc2)NC(=O)[C@@H](Cc2c[nH]cn2)NC(=O)[C@H](CCC(=O)O)NC1=O |  |  |
| 0.016 | CC(=O)N[C@H]1CSSC[C@@H](C(N)=O)NC(=O)[C@H](Cc2c[nH]c3ccccc23)NC(=O)[C@@H](CCCN=C(N)N)NC(=O)[C@H](Cc2ccccc2)NC(=O)[C@@H](Cc2c[nH]cn2)NC(=O)[C@H](CCC(=O)O)NC1=O |  |  |
|  | CC(=O)N[C@H]1CSSC[C@@H](C(N)=O)NC(=O)[C@H](Cc2c[nH]c3ccccc23)NC(=O)[C@H](CCCN=C(N)N)NC(=O)[C@H](Cc2ccccc2)NC(=O)[C@H](Cc2c[nH]cn2)NC(=O)[C@H](CCC(=O)O)NC1=O | 0.003 | 0.06 |
|  | CC(=O)N[C@H]1CSSC[C@@H](C(=O)N[C@@H](CCCCN)C(=O)N2CCC[C@H]2C(N)=O)NC(=O)[C@H](Cc2c[nH]c3ccccc23)NC(=O)[C@H](CCCN=C(N)N)NC(=O)[C@@H](Cc2ccccc2)NC(=O)[C@H](Cc2c[nH]cn2)NC(=O)[C@H](CCC(=O)O)NC1=O | 6 | 20 |
|  | CC(=O)N[C@H]1CSSC[C@@H](C(=O)N[C@@H](CCCCN)C(=O)N2CCC[C@H]2C(N)=O)NC(=O)[C@H](Cc2c[nH]c3ccccc23)NC(=O)[C@H](CCCN=C(N)N)NC(=O)[C@H](Cc2ccccc2)NC(=O)[C@H](Cc2c[nH]cn2)NC(=O)[C@H](CCC(=O)O)NC1=O | 1.5 | 10 |
|  | CC(=O)N[C@@H](CO)C(=O)N[C@@H](Cc1ccc(O)cc1)C(=O)N[C@@H](CO)C(=O)N[C@H]1CSSC[C@@H](C(=O)N[C@@H](CCCCN)C(=O)N2CCC[C@H]2C(=O)N[C@H](C(N)=O)C(C)C)NC(=O)[C@H](Cc2c[nH]c3ccccc23)NC(=O)[C@H](CCCN=C(N)N)NC(=O)[C@H](Cc2ccccc2)NC(=O)[C@H](Cc2c[nH]cn2)NC(=O)[C@H](CCC(=O)O)NC1=O (Ac-SYSCEHFRWCKPV-NH2; disulfide 4-10) | 2 | 10 |
| 1.4 | CC(=O)N[C@H]1CSSC[C@@H](C(=O)N[C@@H](CCCCN)C(=O)N2CCC[C@@H]2C(N)=O)NC(=O)[C@H](Cc2c[nH]c3ccccc23)NC(=O)[C@@H](CCCN=C(N)N)NC(=O)[C@H](Cc2ccccc2)NC(=O)[C@@H](Cc2c[nH]cn2)NC(=O)[C@H](CCC(=O)O)NC1=O |  |  |
| 0.03 | CSCC[C@H](NC(C)=O)C(=O)N[C@@H](CCC(=O)O)C(=O)N[C@@H](Cc1c[nH]cn1)C(=O)N[C@@H](Cc1ccccc1)C(=O)N[C@@H](CCCN=C(N)N)C(=O)N[C@@H](Cc1c[nH]c2ccccc12)C(=O)NCC(N)=O | 0.03 | 0.0007 |
|  | CC(=O)N[C@H]1CSSC[C@@H](C(=O)N[C@@H](CCCCN)C(N)=O)NC(=O)[C@H](Cc2c[nH]c3ccccc23)NC(=O)[C@H](CCCN=C(N)N)NC(=O)[C@H](Cc2ccccc2)NC(=O)[C@H](Cc2c[nH]cn2)NC(=O)[C@H](CCC(=O)O)NC1=O | 0.07 | 0.16 |
|  | CC(=O)N[C@H]1CSSC[C@@H](C(=O)N[C@@H](CCCCN)C(=O)N2CCC[C@H]2C(=O)N[C@H](C(N)=O)C(C)C)NC(=O)[C@H](Cc2c[nH]c3ccccc23)NC(=O)[C@H](CCCN=C(N)N)NC(=O)[C@H](Cc2ccccc2)NC(=O)[C@H](Cc2c[nH]cn2)NC(=O)[C@H](CCC(=O)O)NC1=O | 0.6 | 30 |
